Data published in ChEMBL document CHEMBL1255404, “Spread of OXA-48-encoding plasmid in Turkey and beyond” (2010).
Converted amounts (≈) assume the structure as drawn.

Assays:
Format in all cases: functional
Escherichia coli [1] = assay: Antimicrobial activity against Escherichia coli isolate J53 harboring p7A containing beta-lactamase OXA-48 located within transposon Tn1999 by Etest method
In short: (§1)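 β-Lactam MICs read with Etest strips. Strains are E. coli J53 recipient and J53 transconjugants carrying OXA-48-positive plasmids recovered from clinical enterobacterial isolates.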

Klebsiella pneumoniae [2] = assay: Antimicrobial activity against Klebsiella pneumoniae isolate Kp5A expressing beta-lactamase OXA-48 and SHV-5 by Etest method
Escherichia coli [3] = assay: Antimicrobial activity against Escherichia coli isolate J53 harboring pBEL containing beta-lactamase OXA-48 located within transposon Tn1999.2 by Etest method; in short: as §1
Escherichia coli [4] = assay: Antimicrobial activity against Escherichia coli isolate J53 harboring p3A containing beta-lactamase OXA-48 located within transposon Tn1999 by Etest method in presence of beta-lactamase inhibitor clavulanic acid; in short: as §1
Escherichia coli [5] = assay: Antimicrobial activity against Escherichia coli isolate TOP10 harboring pBIC containing beta-lactamase OXA-48 located within transposon Tn1999.2 by Etest method in presence of beta-lactamase inhibitor clavulanic acid
In short: (§2)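 β-Lactam MICs read with Etest strips. Strains are E. coli TOP10 host and TOP10 transformants made with plasmid DNA extract when conjugation failed. Transformants were selected on LB agar with ticarcillin 50 μg/ml.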

Escherichia coli [6] = assay: Antimicrobial activity against Escherichia coli isolate J53 harboring pEnc2 containing beta-lactamase OXA-48 located within transposon Tn1999 by Etest method in presence of beta-lactamase inhibitor clavulanic acid; in short: as §1
Klebsiella pneumoniae [7] = assay: Antimicrobial activity against Klebsiella pneumoniae isolate KpB expressing OXA-48 and CTX-M-15 by Etest method in presence of beta-lactamase inhibitor clavulanic acid
In short: (§3)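 MICs of β-lactams read from Etest strips. The test organisms are carbapenem-resistant, OXA-48-positive clinical Enterobacteriaceae isolates recovered from Turkey, Lebanon, Egypt, France and Belgium.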

Klebsiella pneumoniae [8] = assay: Antimicrobial activity against Klebsiella pneumoniae isolate Kp5A expressing beta-lactamase OXA-48 and SHV-5 by Etest method in presence of beta-lactamase inhibitor clavulanic acid; in short: as §3
Escherichia coli [9] = assay: Antimicrobial activity against Escherichia coli isolate J53 harboring p7A containing beta-lactamase OXA-48 located within transposon Tn1999 by Etest method in presence of beta-lactamase inhibitor clavulanic acid; in short: as §1
Escherichia coli [10] = assay: Antimicrobial activity against Escherichia coli isolate J53 harboring pCF containing beta-lactamase OXA-48 located within transposon Tn1999 by Etest method in presence of beta-lactamase inhibitor clavulanic acid; in short: as §1
Providencia rettgeri = assay: Antimicrobial activity against Providencia rettgeri isolate expressing beta-lactamase OXA-48 and TEM-101 by Etest method in presence of beta-lactamase inhibitor clavulanic acid; in short: as §3
Escherichia coli [11] = assay: Antimicrobial activity against Escherichia coli isolate J53 harboring pEnc1 containing beta-lactamase OXA-48 located within transposon Tn1999 by Etest method in presence of beta-lactamase inhibitor clavulanic acid; in short: as §1
Escherichia coli [12] = assay: Antimicrobial activity against Escherichia coli isolate J53 harboring p6A containing beta-lactamase OXA-48 located within transposon Tn1999 by Etest method in presence of beta-lactamase inhibitor clavulanic acid; in short: as §1
Klebsiella pneumoniae [13] = assay: Antimicrobial activity against Klebsiella pneumoniae isolate KpB expressing OXA-48 and CTX-M-15 by Etest method
Klebsiella pneumoniae [14] = assay: Antimicrobial activity against Klebsiella pneumoniae isolate KpI-2 expressing beta-lactamase OXA-48 and CTX-M-15 by Etest method in presence of beta-lactamase inhibitor clavulanic acid; in short: as §3
Citrobacter freundii [15] = assay: Antimicrobial activity against Citrobacter freundii isolate expressing beta-lactamase OXA-48 by Etest method in presence of beta-lactamase inhibitor clavulanic acid; in short: as §3
Klebsiella pneumoniae [16] = assay: Antimicrobial activity against Klebsiella pneumoniae isolate KpE expressing beta-lactamase OXA-48 and CTX-M-15 by Etest method in presence of beta-lactamase inhibitor clavulanic acid; in short: as §3
Escherichia coli [17] = assay: Antimicrobial activity against Escherichia coli isolate J53 harboring pBEL containing beta-lactamase OXA-48 located within transposon Tn1999.2 by Etest method in presence of beta-lactamase inhibitor clavulanic acid; in short: as §1
Klebsiella pneumoniae [18] = assay: Antimicrobial activity against Klebsiella pneumoniae isolate KpI-2 expressing beta-lactamase OXA-48 and CTX-M-15 by Etest method
Citrobacter freundii [19] = assay: Antimicrobial activity against Citrobacter freundii isolate expressing beta-lactamase OXA-48 by Etest method
Escherichia coli [20] = assay: Antimicrobial activity against Escherichia coli isolate J53 harboring p5A containing beta-lactamase OXA-48 located within transposon Tn1999 by Etest method in presence of beta-lactamase inhibitor clavulanic acid; in short: as §1
Klebsiella pneumoniae [21] = assay: Antimicrobial activity against Klebsiella pneumoniae isolate KpL expressing beta-lactamase OXA-48 by Etest method
Enterobacter cloacae [22] = assay: Antimicrobial activity against Enterobacter cloacae isolate 2 expressing beta-lactamase OXA-48 and SHV-5 by Etest method in presence of beta-lactamase inhibitor clavulanic acid; in short: as §3
Escherichia coli [23] = assay: Antimicrobial activity against Escherichia coli isolate J53 harboring p4A containing beta-lactamase OXA-48 located within transposon Tn1999 by Etest method in presence of beta-lactamase inhibitor clavulanic acid; in short: as §1
Escherichia coli [24] = assay: Antimicrobial activity against Escherichia coli isolate TOP10 by Etest method; in short: as §2
Klebsiella pneumoniae [25] = assay: Antimicrobial activity against Klebsiella pneumoniae isolate Kp3A expressing beta-lactamase OXA-48 by Etest method in presence of beta-lactamase inhibitor clavulanic acid; in short: as §3
Enterobacter cloacae [26] = assay: Antimicrobial activity against Enterobacter cloacae isolate 2 expressing beta-lactamase OXA-48 and SHV-5 by Etest method
Escherichia coli [27] = assay: Antimicrobial activity against Escherichia coli isolate J53 harboring pBb containing beta-lactamase OXA-48 located within transposon Tn1999.2 by Etest method; in short: as §1
Klebsiella pneumoniae [28] = assay: Antimicrobial activity against Klebsiella pneumoniae isolate Kp7A expressing beta-lactamase OXA-48 by Etest method; in short: as §3
Escherichia coli [29] = assay: Antimicrobial activity against Escherichia coli isolate J53 harboring pI-1 containing beta-lactamase OXA-48 located within transposon Tn1999.2 by Etest method; in short: as §1
Klebsiella pneumoniae [30] = assay: Antimicrobial activity against Klebsiella pneumoniae isolate KpE expressing beta-lactamase OXA-48 and CTX-M-15 by Etest method
Escherichia coli [31] = assay: Antimicrobial activity against Escherichia coli isolate J53 by Etest method in presence of beta-lactamase inhibitor clavulanic acid
Escherichia coli [32] = assay: Antimicrobial activity against Escherichia coli isolate J53 harboring p5A containing beta-lactamase OXA-48 located within transposon Tn1999 by Etest method; in short: as §1
Enterobacter cloacae [33] = assay: Antimicrobial activity against Enterobacter cloacae isolate 1 expressing beta-lactamase OXA-48 and SHV-5 by Etest method
Klebsiella pneumoniae [34] = assay: Antimicrobial activity against Klebsiella pneumoniae isolate Kp11978 expressing beta-lactamase OXA-48, SHV-2a and TEM-1 by Etest method
Escherichia coli [35] = assay: Antimicrobial activity against Escherichia coli isolate J53 harboring pI-2 containing beta-lactamase OXA-48 located within transposon Tn1999.2 by Etest method; in short: as §1
Klebsiella pneumoniae [36] = assay: Antimicrobial activity against Klebsiella pneumoniae isolate KpBEL expressing beta-lactamase OXA-48 by Etest method; in short: as §3

Row | SMILES | MIC (Escherichia coli [1]) [µg/mL] | MIC (Klebsiella pneumoniae [2]) [µg/mL] | MIC (Escherichia coli [3]) [µg/mL] | MIC (Escherichia coli [4]) [µg/mL] | MIC (Escherichia coli [5]) [µg/mL] | MIC (Escherichia coli [6]) [µg/mL] | MIC (Klebsiella pneumoniae [7]) [µg/mL] | MIC (Klebsiella pneumoniae [8]) [µg/mL] | MIC (Escherichia coli [9]) [µg/mL] | MIC (Escherichia coli [10]) [µg/mL] | MIC (Providencia rettgeri) [µg/mL] | MIC (Escherichia coli [11]) [µg/mL] | MIC (Escherichia coli [12]) [µg/mL] | MIC (Klebsiella pneumoniae [13]) [µg/mL] | MIC (Klebsiella pneumoniae [14]) [µg/mL] | MIC (Citrobacter freundii [15]) [µg/mL] | MIC (Klebsiella pneumoniae [16]) [µg/mL] | MIC (Escherichia coli [17]) [µg/mL] | MIC (Klebsiella pneumoniae [18]) [µg/mL] | MIC (Citrobacter freundii [19]) [µg/mL] | also measured
1 | CC1(C)S[C@@H]2[C@H](NC(=O)[C@H](C(=O)O)c3ccsc3)C(=O)N2[C@H]1C(=O)O [TICARCILLIN] | > 512 | > 512 | > 256 | > 512 | > 512 | > 512 | > 512 | > 512 | > 512 | > 512 | > 256 | > 512 | > 512 | > 512 | > 512 | > 512 | > 512 | > 256 | > 512 | > 512 | MIC (Escherichia coli [20]): > 512 µg/mL; MIC (Klebsiella pneumoniae [21]): > 256 µg/mL; MIC (Enterobacter cloacae [22]): > 512 µg/mL; MIC (Escherichia coli [23]): > 512 µg/mL; MIC (Escherichia coli [24]): 4 µg/mL (≈ 10.4 µM); MIC (Klebsiella pneumoniae [25]): > 512 µg/mL; MIC (Enterobacter cloacae [26]): > 512 µg/mL; MIC (Escherichia coli [27]): > 512 µg/mL; MIC (Klebsiella pneumoniae [28]): > 512 µg/mL; MIC (Escherichia coli [29]): > 512 µg/mL; MIC (Klebsiella pneumoniae [30]): > 512 µg/mL; MIC (Escherichia coli [31]): 2 µg/mL; MIC (Escherichia coli [32]): > 512 µg/mL; MIC (Enterobacter cloacae [33]): > 512 µg/mL; MIC (Klebsiella pneumoniae [34]): > 512 µg/mL; MIC (Escherichia coli [35]): > 512 µg/mL; MIC (Klebsiella pneumoniae [36]): > 256 µg/mL
2 | CC1(C)S[C@@H]2[C@H](NC(=O)[C@H](N)c3ccc(O)cc3)C(=O)N2[C@H]1C(=O)O [AMOXICILLIN] | > 512 | > 512 | > 256 | > 512 | > 512 | > 512 | > 512 | > 512 | > 512 | > 512 | > 256 | > 512 | > 512 | > 512 | > 512 | > 512 | > 512 | > 256 | > 512 | > 512 | MIC (Escherichia coli [20]): > 512 µg/mL; MIC (Klebsiella pneumoniae [21]): > 256 µg/mL; MIC (Enterobacter cloacae [22]): > 512 µg/mL; MIC (Escherichia coli [23]): > 512 µg/mL; MIC (Escherichia coli [24]): 4 µg/mL (≈ 10.9 µM); MIC (Klebsiella pneumoniae [25]): > 512 µg/mL; MIC (Enterobacter cloacae [26]): > 512 µg/mL; MIC (Escherichia coli [27]): > 512 µg/mL; MIC (Klebsiella pneumoniae [28]): > 512 µg/mL; MIC (Escherichia coli [29]): > 512 µg/mL; MIC (Klebsiella pneumoniae [30]): > 512 µg/mL; MIC (Escherichia coli [31]): 4 µg/mL; MIC (Escherichia coli [32]): > 512 µg/mL; MIC (Enterobacter cloacae [33]): > 512 µg/mL; MIC (Klebsiella pneumoniae [34]): > 512 µg/mL; MIC (Escherichia coli [35]): > 512 µg/mL; MIC (Klebsiella pneumoniae [36]): > 256 µg/mL
